Results reported in publication PMC9660540 (Clinical Cancer Research, 2022).

Test: Causally related adverse events, phase Ia/Ib study in patients with solid tumors
Type: in vivo, human
How it was run: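 Expansion cohorts received nanosuspension at 100 mg once daily. The safety set was all patients given ≥1 dose, classified by the treatment actually received. Treatment was delayed or reduced for grade ≥3 or clinically significant nonhematologic toxicity.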

Cc1cc(-c2nnc(N)nc2-c2ccc(F)cc2)cc(Cl)n1 [AZD4635]
Causally related AE grade ≥3: ALT increased (CRC IO-naïve): 0 n (%)
Causally related AE grade ≥3: Abdominal pain (CRC IO-naïve): 0 n (%)
Causally related AE grade ≥3: Anemia (CRC IO-naïve): 0 n (%)
Causally related AE grade ≥3: Arthralgia (CRC IO-naïve): 0 n (%)
Causally related AE grade ≥3: Blood creatinine increased (CRC IO-naïve): 0 n (%)
Causally related AE grade ≥3: CRP increased (CRC IO-naïve): 0 n (%)
Causally related AE grade ≥3: Dermatitis psoriasiform (CRC IO-naïve): 0 n (%)
Causally related AE grade ≥3: Diarrhea (CRC IO-naïve): 0 n (%)
Causally related AE grade ≥3: Dizziness (CRC IO-naïve): 0 n (%)
Causally related AE grade ≥3: Dyspnea (CRC IO-naïve): 0 n (%)
Causally related AE grade ≥3: Fatigue (CRC IO-naïve): 1 (4.0) n (%)
Causally related AE grade ≥3: Headache (CRC IO-naïve): 0 n (%)
Causally related AE grade ≥3: Hyperglycemia (CRC IO-naïve): 0 n (%)
Causally related AE grade ≥3: Hypertension (CRC IO-naïve): 0 n (%)
Causally related AE grade ≥3: Hypophosphatemia (CRC IO-naïve): 0 n (%)
Causally related AE grade ≥3: Insomnia (CRC IO-naïve): 0 n (%)
Causally related AE grade ≥3: Lipase increased (CRC IO-naïve): 0 n (%)
Causally related AE grade ≥3: Lymphocyte count decreased (CRC IO-naïve): 0 n (%)
Causally related AE grade ≥3: Myositis (CRC IO-naïve): 0 n (%)
Causally related AE grade ≥3: Nausea (CRC IO-naïve): 0 n (%)
Causally related AE grade ≥3: Neutrophil count decreased (CRC IO-naïve): 0 n (%)
Causally related AE grade ≥3: Obliterative bronchiolitis (CRC IO-naïve): 0 n (%)
Causally related AE grade ≥3: Rash (CRC IO-naïve): 0 n (%)
Causally related AE grade ≥3: Sudden death (CRC IO-naïve): 1 (4.0) n (%)
Causally related AE grade ≥3: Type I diabetes mellitus (CRC IO-naïve): 0 n (%)
Causally related AE grade ≥3: Vomiting (CRC IO-naïve): 1 (4.0) n (%)
≥Grade 3 causally related AE (CRC IO-naïve): 3 (12.0) n (%)
Causally related AE grade ≥3: ALT increased (NSCLC Post-IO): 0 n (%)
Causally related AE grade ≥3: Abdominal pain (NSCLC Post-IO): 0 n (%)
Causally related AE grade ≥3: Anemia (NSCLC Post-IO): 0 n (%)
Causally related AE grade ≥3: Arthralgia (NSCLC Post-IO): 0 n (%)
Causally related AE grade ≥3: Blood creatinine increased (NSCLC Post-IO): 0 n (%)
Causally related AE grade ≥3: CRP increased (NSCLC Post-IO): 0 n (%)
Causally related AE grade ≥3: Dermatitis psoriasiform (NSCLC Post-IO): 0 n (%)
Causally related AE grade ≥3: Diarrhea (NSCLC Post-IO): 0 n (%)
Causally related AE grade ≥3: Dizziness (NSCLC Post-IO): 0 n (%)
Causally related AE grade ≥3: Dyspnea (NSCLC Post-IO): 0 n (%)
Causally related AE grade ≥3: Fatigue (NSCLC Post-IO): 1 (5.9) n (%)
Causally related AE grade ≥3: Headache (NSCLC Post-IO): 0 n (%)
Causally related AE grade ≥3: Hyperglycemia (NSCLC Post-IO): 0 n (%)
Causally related AE grade ≥3: Hypertension (NSCLC Post-IO): 0 n (%)
Causally related AE grade ≥3: Hypophosphatemia (NSCLC Post-IO): 0 n (%)
Causally related AE grade ≥3: Insomnia (NSCLC Post-IO): 0 n (%)
Causally related AE grade ≥3: Lipase increased (NSCLC Post-IO): 0 n (%)
Causally related AE grade ≥3: Lymphocyte count decreased (NSCLC Post-IO): 0 n (%)
Causally related AE grade ≥3: Myositis (NSCLC Post-IO): 0 n (%)
Causally related AE grade ≥3: Nausea (NSCLC Post-IO): 0 n (%)
Causally related AE grade ≥3: Neutrophil count decreased (NSCLC Post-IO): 0 n (%)
Causally related AE grade ≥3: Obliterative bronchiolitis (NSCLC Post-IO): 0 n (%)
Causally related AE grade ≥3: Rash (NSCLC Post-IO): 0 n (%)
Causally related AE grade ≥3: Sudden death (NSCLC Post-IO): 0 n (%)
Causally related AE grade ≥3: Type I diabetes mellitus (NSCLC Post-IO): 0 n (%)
Causally related AE grade ≥3: Vomiting (NSCLC Post-IO): 0 n (%)
≥Grade 3 causally related AE (NSCLC Post-IO): 1 (5.9) n (%)
Causally related AE grade ≥3: ALT increased (Other IO-naïve): 0 n (%)
Causally related AE grade ≥3: Abdominal pain (Other IO-naïve): 1 (5.3) n (%)
Causally related AE grade ≥3: Anemia (Other IO-naïve): 0 n (%)
Causally related AE grade ≥3: Arthralgia (Other IO-naïve): 0 n (%)
Causally related AE grade ≥3: Blood creatinine increased (Other IO-naïve): 0 n (%)
Causally related AE grade ≥3: CRP increased (Other IO-naïve): 0 n (%)
Causally related AE grade ≥3: Dermatitis psoriasiform (Other IO-naïve): 0 n (%)
Causally related AE grade ≥3: Diarrhea (Other IO-naïve): 1 (5.3) n (%)
Causally related AE grade ≥3: Dizziness (Other IO-naïve): 0 n (%)
Causally related AE grade ≥3: Dyspnea (Other IO-naïve): 0 n (%)
Causally related AE grade ≥3: Fatigue (Other IO-naïve): 2 (10.5) n (%)
Causally related AE grade ≥3: Headache (Other IO-naïve): 0 n (%)
Causally related AE grade ≥3: Hyperglycemia (Other IO-naïve): 0 n (%)
Causally related AE grade ≥3: Hypertension (Other IO-naïve): 2 (10.5) n (%)
Causally related AE grade ≥3: Hypophosphatemia (Other IO-naïve): 0 n (%)
Causally related AE grade ≥3: Insomnia (Other IO-naïve): 0 n (%)
Causally related AE grade ≥3: Lipase increased (Other IO-naïve): 0 n (%)
Causally related AE grade ≥3: Lymphocyte count decreased (Other IO-naïve): 0 n (%)
Causally related AE grade ≥3: Myositis (Other IO-naïve): 0 n (%)
Causally related AE grade ≥3: Nausea (Other IO-naïve): 0 n (%)
Causally related AE grade ≥3: Neutrophil count decreased (Other IO-naïve): 0 n (%)
Causally related AE grade ≥3: Obliterative bronchiolitis (Other IO-naïve): 0 n (%)
Causally related AE grade ≥3: Rash (Other IO-naïve): 0 n (%)
Causally related AE grade ≥3: Sudden death (Other IO-naïve): 0 n (%)
Causally related AE grade ≥3: Type I diabetes mellitus (Other IO-naïve): 0 n (%)
Causally related AE grade ≥3: Vomiting (Other IO-naïve): 0 n (%)
≥Grade 3 causally related AE (Other IO-naïve): 5 (26.3) n (%)
Causally related AE grade ≥3: ALT increased (Other Post-IO): 0 n (%)
Causally related AE grade ≥3: Abdominal pain (Other Post-IO): 0 n (%)
